The subject of experiment [1] is Punta Toro virus. Nature of the experiment: Antiviral activity against Punta Toro virus Adames infected Syrian golden hamster assessed as mean viral titer per 0.1 g of liver at 30 mg/kg, […] measured on day 4 of viral infection. Type of experiment: functional. Particulars: route oral.
For experiment [2], the system named is Punta Toro virus. Nature of the experiment: Antiviral activity against 5000 PFU Punta Toro virus Adames infected C57BL/6 mouse assessed as mean day of death at 30 mg/kg, po twice daily for 5 days administered 24 hrs post viral challenge. Type of experiment: functional. A digest of the protocol: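 PTV was inoculated subcutaneously into mice in groups of 15 (25–30 placebo). Dosing was by oral gavage twice daily for 5–7 days, with T-705 suspended in 0.4% CMC and ribavirin in saline. Remaining animals were observed 21–28 days for survival and day of death. Test doses had first been checked for tolerance in uninfected animals.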

The subject of experiment [3] is Punta Toro virus. The experiment can be described thus: Antiviral activity against 5000 PFU Punta Toro virus Adames infected C57BL/6 mouse assessed as mean serum ALT levels at 10 mg/kg, po twice daily administered 24 hrs post viral challenge measured on day 3 of viral infection. Type of experiment: functional. The method in brief:
(§1)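 C57BL/6 mice received subcutaneous PTV, then oral gavage twice daily for 5–7 days. T-705 was given in 0.4% CMC and ribavirin in saline. Five mice per group (10 placebo) were killed on day 3 or 4, and serum was collected. ALT activity was measured by kinetic assay. Three sham-infected mice set baselines.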

The test system of experiment [4] is Punta Toro virus. Nature of the experiment: Antiviral activity against 50 PFU Punta Toro virus Adames infected C57BL/6 mouse assessed as mean day of death at 30 mg/kg, po twice daily for 5 days administered 24 hrs post viral challenge. Type of experiment: functional. The method in brief: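 Groups of 15 mice (25–30 placebo) were inoculated subcutaneously with PTV. Drug in 0.4% carboxymethylcellulose was given by oral gavage twice daily.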

Experiment [5] has as its system Punta Toro virus. The experiment can be described thus: Antiviral activity against 50 PFU Punta Toro virus Adames infected C57BL/6 mouse assessed as animals with detectable virus level in liver at 10 mg/kg, po twice daily administered 24 hrs post viral challenge measured on day 3 of viral infection. Type of experiment: functional. A digest of the protocol:
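T-705 was suspended in 0.4% carboxymethylcellulose and given by oral gavage twice daily. Mice were infected subcutaneously with PTV. Five mice per group (10 placebo) were sacrificed on day 3 or 4. Liver homogenate or serum was serially diluted onto triplicate LLC-MK2 monolayers, and CPE was read at 6–8 days. The detection limit was 2.8 log10 CCID50 per 0.1 g liver or 0.1 ml serum.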

The test system of experiment [6] is La Crosse virus. Nature of the experiment: Antiviral activity against La Crosse virus assessed as inhibition of virus-induced visual cytopathic effect after 3 to 5 days. Type of experiment: functional, organism-based. A digest of the protocol: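 Virus diluted in 2% FBS medium was added with half-log drug dilutions at infection. Plates were incubated at 37°C, 5% CO2, until maximal CPE in infected controls, then scored visually 3–5 days post-infection. EC50 was derived by regression analysis.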

Experiment [7] relates to Pichinde virus. Nature of the experiment: Antiviral activity against Pichinde virus An 4763 infected Syrian golden hamster assessed as animals with detectable virus level in serum at 50 mg/kg, po twice daily for 7 days administered 24 hrs post viral-challenge measured on day 7 of viral infection. Type of experiment: functional. A digest of the protocol:
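Hamsters (groups of 15, placebo 25-30) were dosed orally by gavage twice daily (drug suspended in 0.4% CMC) after bilateral intraperitoneal challenge with 65 PFU. Five per group were killed on day 7. Liver homogenate or serum was serially diluted onto triplicate B-SC-1 wells, CPE was read at 6-8 days, and the 50% endpoint was taken. Range was 2.8-9.5 log10 CCID50/0.1 g or 0.1 ml, with undetectable assigned <2.8.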

For experiment [8], the system named is Pichinde virus. Nature of the experiment: Antiviral activity against Pichinde virus An 4763 infected Syrian golden hamster assessed as mean day of death at 50 mg/kg, po twice daily for 7 days administered 72 hrs post viral-challenge measured on day 7 of viral infection. Type of experiment: functional. The method in brief: (§2)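 Groups of 15 hamsters (placebo 25-30) were challenged intraperitoneally (bilateral, 65 PFU) and dosed twice daily by oral gavage in 0.4% CMC for 5 to 7 days.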

Experiment [9] relates to Pichinde virus. The experiment can be described thus: Antiviral activity against Pichinde virus An 4763 infected Syrian golden hamster assessed as mean serum ALT levels at 20 mg/kg, po twice daily for 7 days administered 72 hrs post viral-challenge measured on day 7 of viral infection. Type of experiment: functional. A digest of the protocol:
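Hamsters were challenged intraperitoneally (bilateral, 65 PFU) and given twice-daily oral gavage doses (0.4% CMC vehicle). Five per group were sacrificed on day 7 and serum was collected. Serum ALT activity was measured by kinetic assay. Three sham-infected animals set the baselines.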

In experiment [10] the test system is Punta Toro virus. Nature of the experiment: Antiviral activity against 500 PFU Punta Toro virus Adames infected C57BL/6 mouse assessed as mean viral titer per 0.1 mL of serum at 30 mg/kg, po twice daily administered 24 hrs post viral challenge measured on day 3 of viral infection. The format is functional. The method in brief: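 Mice were infected subcutaneously with PTV and dosed by oral gavage twice daily; 5 per group (10 placebo) were killed on day 3 or 4. Liver homogenate or serum was serially diluted onto triplicate LLC-MK2 monolayers, and CPE was read 6–8 days later. 50% endpoints gave log10 CCID50 per 0.1 g liver or 0.1 ml serum. Detection range was 2.8–9.5; undetectable samples were assigned <2.8.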

Experiment [11] deals with Punta Toro virus. The experiment can be described thus: Antiviral activity against 500 PFU Punta Toro virus Adames infected C57BL/6 mouse assessed as mean serum ALT levels at 30 mg/kg, po twice daily administered 24 hrs post viral challenge measured on day 3 of viral infection. Type of experiment: functional. A digest of the protocol:
as §1

Experiment [12] has as its system Punta Toro virus. Nature of the experiment: Antiviral activity against Punta Toro virus Adames infected Syrian golden hamster assessed as animals with detectable virus level in serum at 30 mg/kg, […] measured on day 4 of viral infection. Type of experiment: functional. The following applies: route oral.
The test system of experiment [13] is Punta Toro virus. Nature of the experiment: Antiviral activity against Punta Toro virus Adames infected Syrian golden hamster assessed as mean serum ALT levels at 30 mg/kg, po twice daily administered 4 hrs before viral challenge measured on day 4 of viral infection. The format is functional. A digest of the protocol: (§3)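 Hamsters were challenged subcutaneously with 50 PFU and dosed twice daily by oral gavage in 0.4% CMC. Five per group were sacrificed on day 3 or 4. Livers were scored 0-4 for icterus, and serum ALT was measured by kinetic assay against three sham-infected baseline animals.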

Experiment [14] deals with Punta Toro virus. The experiment can be described thus: Antiviral activity against Punta Toro virus Adames infected Syrian golden hamster assessed as inhibition of liver damage at 30 mg/kg, po twice daily administered 4 hrs before viral challenge measured on day 4 of viral infection. The format is functional, organism-based. Further details: dose 30 mg/kg. The method in brief:
as §3

Experiment [15] concerns Tacaribe virus. The experiment can be described thus: Antiviral activity against Tacaribe virus TRVL11573 in Vero cells assessed as inhibition of virus-induced visual cytopathic effect after 7 to 8 days. Type of experiment: functional, organism-based. Particulars: Mammarenavirus tacaribeense. The method in brief:
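Subconfluent (50-70%) Vero cells were infected with virus in 2% FBS medium at the CCID50 giving maximal CPE. Half-log drug dilutions were added at infection. EC50 was obtained by regression analysis.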

In experiment [16] the test system is Pichinde virus. The experiment can be described thus: Antiviral activity against Pichinde virus An 4763 infected Syrian golden hamster assessed as inhibition of liver damage at 40 mg/kg, po twice daily for 7 days administered 4 hrs before viral-challenge measured on day 7 of viral infection. The format is functional, organism-based. Further details: dose 40 mg/kg. The method in brief: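 Hamsters were challenged intraperitoneally (bilateral, 65 PFU) and dosed twice daily by oral gavage in 0.4% CMC. On day 7, five animals per group were sacrificed. Livers were scored 0-4 for hepatic icterus (0 normal, 4 maximal yellow coloration), and serum ALT was measured by kinetic assay.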

Experiment [17] relates to Pichinde virus. Nature of the experiment: Antiviral activity against Pichinde virus An 4763 infected Syrian golden hamster assessed as mean day of death at 50 mg/kg, po twice daily for 7 days administered 24 hrs post viral-challenge. Type of experiment: functional. A digest of the protocol: as §2

A word on the EC50: it is the concentration giving half of the maximal effect.

Active and inactive are the calls of the source. The rule behind the calls is not given here.

For `NC(=O)c1nc(F)cnc1O` [FAVIPIRAVIR], the log10CCID50 in experiment [1] is recorded as less than 3.5; in experiment [10], less than 5.1. Further, the Activity in experiment [2] is 5 days; in [3], 2274 IU/L; in experiment [4], greater than 21 days; in experiment [5] it was 0%; in experiment [7], 80%; in experiment [8], 14.8 days. The Activity in experiment [9] is 1890 IU/L; in [11], 900 IU/L; in [12] it was 40%; in [13] it was 25 IU/L; in experiment [17], greater than 21 days. For the same molecule, the results for the EC50 in [6] and in [15] were 32 µM and 6 µM, respectively. For the same molecule, the result in [14] and in experiment [16] was Active.
For `NC(=O)c1ncn([C@@H]2O[C@H](CO)[C@@H](O)[C@H]2O)n1` [RIBAVIRIN], the figures for the log10CCID50 in experiment [1] and in [10] were less than 2.8 and less than 5, respectively. Besides, the Activity in experiment [2] was 5 days; in experiment [3] it was 1515 IU/L; in experiment [4], greater than 21 days; in [5], 40%; in experiment [7] it was 40%; in [8], 18.5 days. Also, the Activity in [9] is 67 IU/L; in experiment [11], 450 IU/L; in experiment [12], 0%; in experiment [13] it was 13 IU/L; in experiment [17], greater than 21 days. The EC50 in experiment [6] was found to be 70 µM; in experiment [15], 10 µM. For the same molecule, the result in [14] and in experiment [16] was Active.
